Assay outcomes from PubChem.
Hits are enriched below; roughly 3.2% of the tested compounds scored in any of these assays.
mABHD4 FP = ABHD4 inhibitors, primary screen, biochemical, fluorescence polarization, mouse; purified mABHD4, FP-Rh probe fluorescence polarization; inhibition, % at 8.92 µM; (Lyso)-N-acylphosphatidylethanolamine lipase (Mus musculus), Q8VD66; 0.54% of 370,000 active;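 active = inhibition exceeding the mean over every tested compound plus 3 SD, cut at about 30% in these data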;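 also: 0% = plate median of compound wells and 100% = S159A mutant with DMSO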
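assay system = mABHD4 protein | compound dosing = single nominal dose of 8.92 µM, 0.89% DMSO final | read-out basis = percent inhibition of probe binding, normalized to plate controls | schedule = Enzyme–compound pre-incubation 45 min, then probe 60 min, both 25 °C | detection = fluorescence polarization, excitation 525 nm, emission 598 nm, BODIPY TMR filters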
LEDGF integ inh = blockers of LEDGF/p75-dependent integrase strand transfer – biochemical, TR-FRET, high throughput, primary screen. TR-FRET IN-LEDGF/p75 DNA integration, Eu/Cy5. inhibition, % at 3.7 µM. 0.64% of 370,000 active. AID 743269, 2014;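 active = inhibition above the screen-wide mean plus 3 SD, cut at about 13% in these data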;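 also: signal is the Cy5 over europium emission ratio at 671 and 618 nm; 0% = plate median of compound wells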
PRMT1 FP inh = PRMT1 methyltransferase inhibitors, primary screen, biochemical, fluorescence polarization; Protein arginine N-methyltransferase 1 (Homo sapiens), Q99873; recombinant PRMT1, activity-based probe fluorescence polarization; inhibition, % at 2.79 µM; 1.3% of 370,000 active; AID 652257, 2013;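 active = inhibition above about 21% made by adding two undisclosed values, limit read from the data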
DAGLB inhibitor = DAGLB lipase inhibitors, primary screen, biochemical, fluorescence, HTS. Diacylglycerol lipase-beta (Homo sapiens), Q8NCG7. HEK293T DAGLB membrane lysate, EnzChek fluorogenic substrate. inhibition, % at 5.17 µM. 0.059% of 340,000 active. AID 504411, 2011; in the data active = inhibition above about 34%;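 also: 0% = enzyme with vehicle and 100% = wells lacking enzyme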
Target sequence (Q8NCG7 whole entry, looked up): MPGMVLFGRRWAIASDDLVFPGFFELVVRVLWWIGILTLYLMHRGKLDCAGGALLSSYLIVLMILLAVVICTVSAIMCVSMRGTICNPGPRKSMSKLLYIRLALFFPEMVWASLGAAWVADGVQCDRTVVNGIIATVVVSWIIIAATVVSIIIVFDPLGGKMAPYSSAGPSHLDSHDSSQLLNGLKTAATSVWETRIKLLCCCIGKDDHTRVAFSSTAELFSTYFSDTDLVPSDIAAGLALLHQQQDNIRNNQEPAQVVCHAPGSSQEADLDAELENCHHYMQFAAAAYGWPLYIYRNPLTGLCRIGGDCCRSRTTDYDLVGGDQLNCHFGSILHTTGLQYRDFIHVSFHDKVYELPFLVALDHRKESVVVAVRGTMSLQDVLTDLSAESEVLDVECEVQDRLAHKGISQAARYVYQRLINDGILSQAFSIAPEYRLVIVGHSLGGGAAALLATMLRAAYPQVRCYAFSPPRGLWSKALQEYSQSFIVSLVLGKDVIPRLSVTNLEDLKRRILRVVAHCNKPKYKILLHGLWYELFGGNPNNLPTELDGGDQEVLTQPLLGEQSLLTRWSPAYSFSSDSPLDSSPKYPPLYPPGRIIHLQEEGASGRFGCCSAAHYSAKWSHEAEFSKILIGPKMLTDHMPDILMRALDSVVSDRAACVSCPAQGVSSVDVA
HTRA1 inh = HTRA1 serine protease inhibitors, primary screen, biochemical, fluorescence polarization, HTS; 0.5% of 340,000 active; recombinant HTRA1, FP-rhodamine activity-based probe; AID 504803, 2011; inhibition, % at 5.96 µM; Q92743; in the data active = inhibition above about 36%;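 also: 0% = enzyme with DMSO and 100% = wells lacking enzyme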
rCAG binder = binders of r(CAG) RNA repeats, primary screen, biochemical, fluorescence | 1.3% of 370,000 active | inhibition, % at 3 µM | r(CAG) RNA repeat, TO-PRO-1 dye displacement fluorescence;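 active = inhibition above the plate cutoff, the mean of all test compounds on that plate plus 3 SD, cut at about 35% in these data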;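 also: 0% = DMSO alone and 100% = 100 µM mitoxantrone as full dye displacement; higher means more dye released from RNA so lower well fluorescence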
rCAG bind conf = small molecules binding CAG repeat RNA – biochemical, fluorescence, confirmation; inhibition, % at 3 µM; r(CAG) RNA repeat, TO-PRO-1 dye displacement fluorescence; AID 652065, 2013; shares compounds with rCAG binder; 70% of 4,300 active;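 active = inhibition above a per-plate cutoff, the mean inhibition of sample wells plus 3 SD, cut at about 35% in these data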;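 also: loss of TO-PRO-1 fluorescence as compound displaces dye from 1x1 AA loop RNA; 0% = DMSO only wells and 100% = 100 µM mitoxantrone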
DNA CAG counter = displacement of TO-PRO-1 from CAG DNA duplex, counter-screen for rCAG RNA repeat binder project, biochemical, fluorescence, TO-PRO-1 dye, d(CAG) DNA oligo | d(CAG) DNA oligo TO-PRO-1 dye displacement | inhibition, % at 3 µM | shares compounds with rCAG binder | 94% of 4,300 active | AID 652068, 2013;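 active = inhibition above its plate's cutoff, the mean test-well inhibition plus 3 SD, cut at about 4.8% in these data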;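 also: 0% = DNA dye mix with DMSO and 100% = 100 µM mitoxantrone; hits displace the dye from DNA and so lower well fluorescence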
* = called active by the depositor; / = no result given.

SMILES	mABHD4 FP	LEDGF integ inh	PRMT1 FP inh	DAGLB inhibitor	HTRA1 inh	rCAG binder	rCAG bind conf	DNA CAG counter
Cc1ccc(S(=O)(=O)c2c(N)n(NC(=O)c3ccccc3C)c3nc4ccccc4nc23)cc1	-107	0	9	0	-53	36*	36*	13*
CCOC(=O)Cc1csc(NC(=O)Nc2cccc(Cl)c2)n1	-27	4	0	2	-27	53*	17	16*
Cc1cc(C(C#N)c2ccc(Cl)cc2)c(Cl)cc1NC(=O)c1cc(I)cc(I)c1O (stereo unspecified)	5	-4	4	4	-25	73*	93*	78*
COc1cccc(C(=O)Nc2nnc(S(=O)(=O)N(C)Cc3ccccc3)s2)c1	-7	0	0	2	-13	21	/	/
C[C@]12C(=O)N(c3cccc(Cl)c3)C(=O)N1[C@H]1c3ccccc3OC[C@@H]1[C@H]2c1ccccc1	/	/	/	-10	-42	/	/	/
COc1ccc(NC(=O)C2C3C=CC4(O3)C2C(=O)N(CCCN2CCCCC2)C4C(=O)NC2CCCC(C)C2C)cc1 (stereo unspecified)	2	0	-1	-2	-1	-6	/	/
Cc1c(COc2ccc3ccccc3c2)nnn1CC(=O)NS(=O)(=O)c1ccccc1C(F)(F)F	-12	4	-5	/	/	70*	64*	26*
O=S(=O)(Nc1ccc(Br)cc1)c1cccc(NS(=O)(=O)c2cccs2)c1	-17	0	0	3	-6	37*	29	6.9*
Cc1ccc(-c2nn(-c3ccccc3)cc2C=C2SC(=S)N(CCS(=O)(=O)O)C2=O)cc1	-9	0	10	/	/	87*	94*	77*
CN(Cc1ccccc1)C(=O)C1CCN(S(=O)(=O)c2ccc3nc4c(c(C(=O)O)c3c2)CCCC4)CC1	18	5	8	3	3	54*	54*	17*
O=C(O)c1ccccc1NC(=O)c1cc(-c2ccccc2)nc2ccccc12	-15	3	4	10	-67	56*	62*	22*
Cc1cc(C)c(COCc2cc(/C=N/O)c(C)cc2C)cc1/C=N/O	-22	0	-2	-6	-44	-2	/	/
COc1ccc(OC)c(/C=C2\SC(=S)N(C(C(=O)O)c3ccccc3)C2=O)c1 (stereo unspecified)	17	4	17	4	-21	55*	77*	44*
Cc1ccc(C)c2c1[nH]c1ccc([N+](=O)[O-])cc12	-7	-2	-1	-7	-40	40*	30	14*
O=C(NC1CCN(C(=S)NCc2ccco2)CC1)NC12CC3CC(CC(C3)C1)C2	2	0	17	1	-10	2	/	/
O=C(O)c1ccc(/C=N/NC(=O)c2ccc(CN3c4cccc5cccc(c45)S3(=O)=O)cc2)cc1	-112	1	8	4	-98	67*	68*	31*
C=CCOc1c(Br)cc(CNc2ccc(NC(=O)CCC)cc2)cc1OCC	3	-2	3	-6	3	-1	/	/
CCOc1cccc(/C=N/NC(=S)Nc2cc(S(=O)(=O)N3CCOCC3)ccc2N2CCOCC2)c1O	14	-3	-4	13	9	23	/	/
CC(=O)Nc1ccc(NC(=O)/C(=C/c2ccco2)NC(=O)c2ccccc2)cc1	2	-1	-1	1	3	-3	/	/
Nc1c(C(=O)O)sc2nc(-c3ccccc3)cc(-c3ccc(Cl)cc3)c12	-18	1	-3	5	-58	76*	71*	37*
O=C(COc1ccc(Cl)cc1)Nc1cc(NC(=O)COc2ccc(Cl)cc2)cc(C(=O)O)c1	-74	-6	4	8	-94	74*	82*	48*
Cc1ccc(OCC(=O)Nc2cc(NC(=O)COc3ccc(C)cc3)cc(C(=O)O)c2)cc1	-14	-2	2	4	-13	70*	64*	25*
